According to ChEMBL document CHEMBL4715793 (J Med Chem, 2016):
Activity calls are given as the source filed them. The calls are words filed in the database; no cut-off is given here.

Tests used:
Hepacivirus hominis [1] = experiment: Inhibition of HCV NS3/4a protease
Hepatitis C virus [2] = experiment: Synergistic antiviral activity against HCV J6/JFH/JC1 infected in human HuH7.5 cells assessed as inhibition of viral protein levels at 6.25 uM in presence of sofosbuvir measured after 72 hrs by western blot analysis; format: functional, organism-based; details: Hepacivirus hominis
Outline: (§1)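 Huh7.5 cells infected with HCV (45 IU/cell) and simultaneously treated with compound (6.25 μM) alone, DAA alone, or both. […] Intracellular protein analysed by Western blot at 72 h. At least triplicate, mean ± SD, Student's t test.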

Hepatitis C virus [3] = experiment: Synergistic antiviral activity against HCV J6/JFH/JC1 infected in human HuH7.5 cells assessed as inhibition of viral protein levels at 6.25 uM in presence of simeprevir measured after 72 hrs by western blot analysis; format: functional, organism-based; details: Hepacivirus hominis; outline: as §1
Hepatitis C virus [4] = experiment: Synergistic antiviral activity against HCV J6/JFH/JC1 infected in human HuH7.5 cells assessed as combination index measured after 72 hrs in presence of daclatasvir by Chou-Talalay method; format: functional, Hepacivirus hominis
Hepatitis C virus [5] = experiment: Synergistic antiviral activity against HCV J6/JFH/JC1 infected in human HuH7.5 cells assessed as combination index measured after 72 hrs in presence of simeprevir by Chou-Talalay method; format: functional, Hepacivirus hominis
[6] = Resistance ratio of EC50 for antiviral activity against HCV J6/JFH/JC1 harboring S282T mutant infected in human Huh7.5 cells to EC50 for antiviral activity against wild-type HCV J6/JFH/JC1 infected in human Huh7.5 cells; format: functional
Hepatitis C virus [7] = experiment: Antiviral activity against HCV J6/JFH/JC1 harboring S282T mutant infected in human Huh7.5 cells assessed as inhibition of viral replication measured after 72 hrs by qRT-PCR analysis; format: functional, organism-based, Hepacivirus hominis; details: J6/JFH/JC1, Huh7.5, 72 h
Hepatitis C virus [8] = experiment: Antiviral activity against HCV J6/JFH/JC1 harboring D168V mutant infected in human Huh7.5 cells assessed as inhibition of viral replication measured after 72 hrs by qRT-PCR analysis; format: functional, organism-based, Hepacivirus hominis; details: J6/JFH/JC1, Huh7.5, 72 h
Hepatitis C virus [9] = experiment: Antiviral activity against HCV J6/JFH/JC1 harboring A156T mutant infected in human Huh7.5 cells assessed as inhibition of viral replication measured after 72 hrs by qRT-PCR analysis; format: functional, organism-based, Hepacivirus hominis; details: J6/JFH/JC1, Huh7.5, 72 h
Hepatitis C virus [10] = experiment: Antiviral activity against wild-type HCV J6/JFH/JC1 infected in human Huh7.5 cells assessed as inhibition of viral replication measured after 72 hrs by qRT-PCR analysis; format: functional, organism-based, Hepacivirus hominis; details: J6/JFH/JC1, Huh7.5, 72 h
Outline: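 Huh7.5 cells seeded at 3 × 10^4/cm2 and incubated 24 h. Infected with wild-type HCVcc stock (45 IU/cell) with compound or solvent control added at the same time. After 72 h, intracellular RNA measured by one-step qRT-PCR and core protein by Western blot. EC50 by Reed & Muench method, mean ± SD from three independent experiments.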

Hepatitis C virus [11] = experiment: Antiviral activity against HCV infected in human HuH7.5 cells assessed as inhibition of viral protein level during early stage at 6.25 to 25 uM incubated for 2 hrs prior to compound washout followed by supplementation of fresh culture medium and measured after 72 hrs by Western blot analysis; format: functional, organism-based; details: Hepacivirus hominis; Huh-7; dose 6.25-25 µM
Outline: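 Huh7.5 cells seeded 24 h earlier, infected with HCV (150 IU/cell) with simultaneous compound or solvent control for 2 h. Cells washed with PBS and given fresh medium. Intracellular RNA (qRT-PCR) and protein (Western blot) extracted at 72 h.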

Hepatitis C virus [12] = experiment: Antiviral activity against HCV subgenomic replicon harboring I377-3'del.S infected in human GS4.3 cells assessed as inhibition of viral replication at 0.23 to 18.52 uM after 72 hrs by qRT-PCR analysis; format: functional, organism-based; details: Hepacivirus hominis, Liver, dose 0.23-18.52 µM
Outline: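 GS4.3 cells (Huh7 carrying HCV subgenomic replicon I377-3′del.S) seeded at 3 × 10^4/cm2, after 24 h treated with compound or solvent control. After 72 h intracellular RNA extracted and replicon RNA measured by qRT-PCR. Cytotoxicity checked by MTT at 72 h.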

Huh7.5 [13] = experiment: Effect on Hsc70 expression level in human Huh7.5 cells at 6.25 to 25 uM by Western blot analysis; format: functional, cell-based; details: dose 6.25-25 µM
Huh7.5 [14] = experiment: Effect on CD36 expression level in human Huh7.5 cells at 6.25 to 25 uM by Western blot analysis; format: functional, cell-based; details: dose 6.25-25 µM
[15] = biological target: T1, Chondroitin sulfate N-acetylgalactosaminyltransferase 1 (Homo sapiens) (UniProt Q8TDX6); experiment: Destabilization of CSGalNacT-1 in human Huh7.5 cells assessed as down regulation of CSGalNacT-1 protein levels at 25 uM measured after 24 hrs in presence of protease inhibitor MG132 by Western blot analysis; format: cell-based
T1 sequence (whole entry): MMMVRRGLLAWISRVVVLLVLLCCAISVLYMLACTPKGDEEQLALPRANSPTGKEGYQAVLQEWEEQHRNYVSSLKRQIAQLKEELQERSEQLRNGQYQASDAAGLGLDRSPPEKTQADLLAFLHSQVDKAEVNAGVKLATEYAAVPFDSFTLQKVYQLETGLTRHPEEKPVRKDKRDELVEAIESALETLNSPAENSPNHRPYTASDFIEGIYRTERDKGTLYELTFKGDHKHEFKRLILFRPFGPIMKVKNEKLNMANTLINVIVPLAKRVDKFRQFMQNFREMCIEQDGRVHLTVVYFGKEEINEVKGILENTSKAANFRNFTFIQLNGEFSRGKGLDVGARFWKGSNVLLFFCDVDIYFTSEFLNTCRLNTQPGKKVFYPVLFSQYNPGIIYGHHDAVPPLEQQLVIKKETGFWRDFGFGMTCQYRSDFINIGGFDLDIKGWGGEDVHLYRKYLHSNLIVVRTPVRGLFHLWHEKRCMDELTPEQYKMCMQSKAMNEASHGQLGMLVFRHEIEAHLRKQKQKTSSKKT
Outline: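 Huh7.5 cells cotreated with compound (25 μM) and proteasome inhibitor MG132 (1 μM). Cells given compound alone or MG132 alone served as controls. After 24 h, total intracellular protein extracted and CSGalNAcT-1 detected by Western blot.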

Hepacivirus hominis [16] = experiment: Inhibition of HCV NS5B polymerase
[17] = Cytotoxicity against human Huh7.5 cells assessed as reduction in cell viability incubated for 72 hrs by MTT assay; format: cell-based
Outline: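 Huh7.5 cells seeded at 3 × 10^4/cm2, grown 24 h, then exposed to compound for 72 h. Viability read by MTT assay. CC50 by Reed & Muench method, mean ± SD from three independent experiments.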

[18] = biological target: T1, Chondroitin sulfate N-acetylgalactosaminyltransferase 1 (Homo sapiens); experiment: Destabilization of CSGalNacT-1 in human Huh7.5 cells assessed as reduction in CSGalNacT-1 expression measured after 72 hrs by Western blot analysis; format: cell-based; details: dose 6.25-100 µM
[19] = biological target: T1, Chondroitin sulfate N-acetylgalactosaminyltransferase 1 (Homo sapiens); experiment: Destabilization of CSGalNacT-1 in HCV infected human HuH7.5 cells assessed as reduction in CSGalNacT-1 protein levels measured after 72 hrs by Western blot analysis; details: dose 6.25-100 µM
Outline: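 Huh7.5 cells infected with HCV (45 IU/cell) and exposed to compound for 72 h. CSGalNAcT-1 protein measured by Western blot and mRNA by qRT-PCR. Error bars are SD of three independent experiments.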

[20] = biological target: T1, Chondroitin sulfate N-acetylgalactosaminyltransferase 1 (Homo sapiens); experiment: Destabilization of CSGalNacT-1 in human Huh7.5 cells assessed as reduction in CSGalNacT-1 mRNA levels by gene chip assay; format: cell-based

SMILES: COc1cc(/C=C/c2ccccc2)c(C(=O)O)c(O)c1CC=C(C)C
- inhibition (Hepacivirus hominis [1]): inactive
- Activity (Hepatitis C virus [2]): Active
- Activity (Hepatitis C virus [3]): Active
- CI (Hepatitis C virus [4]): 0.76
- CI (Hepatitis C virus [5]): 0.953
- Ratio EC50 [6]: 2.8
- EC50 (Hepatitis C virus [7]): 8.59 µM
- EC50 (Hepatitis C virus [8]): 3.8 µM
- EC50 (Hepatitis C virus [9]): 6.44 µM
- EC50 (Hepatitis C virus [10]): 3.03 µM
- Activity (Hepatitis C virus [11]): inactive
- Activity (Hepatitis C virus [12]): inactive
- Activity (Huh7.5 [13]): inactive
- Activity (Huh7.5 [14]): inactive
- Activity [15]: inactive
- inhibition (Hepacivirus hominis [16]): inactive
- CC50 at 72 h [17]: 91 µM
- Activity [18]: Dose-dependent effect
- Activity [19]: Dose-dependent effect
- Activity [20]: Active
